In ChEMBL document CHEMBL1134641, “Progress toward the development of a safe and effective agent for treating reentrant cardiac arrhythmias: synthesis and evaluation of ibutilide analogues with enhanced metabolic stability and diminished proarrhythmic potential” (2001):

What was measured:
Oryctolagus cuniculus [1] = species: Oryctolagus cuniculus; experiment: Mean dose of test compound at which a statistically significant increase was first observed and the dose for the maximum increase in QTc interval in rabbits (0.1-1.0); format: functional
Outline: (§1)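 Male New Zealand white rabbits (2.5-3.5 kg), anesthetized and instrumented. Methoxamine infused at 10 µg/kg/min; methoxamine baseline taken after 15 min. Compound, dissolved in 0.1 M fumaric acid in absolute EtOH and diluted with saline, given as a continuous iv infusion of 5 mg/kg over 30 min. QTc (QT/√RR) and MAPD90 followed over time; cumulative mg/kg dose recorded at first significant rise (one-way ANOVA, p≤0.05) and at maximum rise.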

Oryctolagus cuniculus [2] = species: Oryctolagus cuniculus; experiment: Mean dose of test compound at which a statistically significant increase was first observed and the dose for the maximum increase in MAPD90 in rabbits (0.1-0.25); format: functional
Outline: (§2)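 Male New Zealand white rabbits (2.5-3.5 kg), anesthetized and instrumented. Methoxamine infused at 10 µg/kg/min; baseline taken after 15 min. Compound in 0.1 M fumaric acid/EtOH diluted with saline, infused IV at 5 mg/kg over 30 min. Readouts: QTc and MAPD90 maxima vs methoxamine baseline, with accumulated dose, and dose at EAD or PVT onset. ANOVA, p ≤ 0.05.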

Oryctolagus cuniculus [3] = species: Oryctolagus cuniculus; experiment: Maximum increase in the ventricular monophasic action potential duration at 90% repolarization from the methoxamine infusion baseline in rabbits; format: functional, Cardiac ventricle; outline: as §2
Oryctolagus cuniculus [4] = species: Oryctolagus cuniculus; experiment: Mean dose at which EADs (early after depolarizations) began to develop in rabbits; format: functional; outline: as §2
Oryctolagus cuniculus [5] = species: Oryctolagus cuniculus; experiment: Mean dose at which PVTs (Polymorphic ventricular tachyarrhythmias) were observed in rabbits; format: functional, Cardiac ventricle; outline: as §2
Oryctolagus cuniculus [6] = experiment: In vivo evaluation of potential efficacy observed as the maximum increase in QTc interval from the methoxamine infusion baseline in rabbits; format: functional; outline: as §2
Oryctolagus cuniculus [7] = species: Oryctolagus cuniculus; experiment: Mean dose of test compound at which a statistically significant increase was first observed and the dose for the maximum increase in QTc interval in rabbits; format: functional; outline: as §1
Homo sapiens = species: Homo sapiens; experiment: Metabolic stability in relative to 31E observed on incubation with human liver microsomes; format: functional; settings: Microsome
Outline: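 Pooled human liver microsomes, 1 mg protein/mL, in 50 mM potassium phosphate pH 7.4. Substrate at 0.4-0.5 µM final; preincubated at 37 °C, then started with an NADPH-generating system (isocitrate/isocitrate dehydrogenase). Aliquots taken up to 20 min and quenched in acetonitrile. Remaining substrate measured by reversed-phase HPLC with fluorescence detection. Log-concentration vs time slope taken; ratio reported as reference slope/test slope; values >20 treated as stable. Three experiments.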

Oryctolagus cuniculus [8] = species: Oryctolagus cuniculus; experiment: Mean dose of test compound at which a statistically significant increase was first observed and the dose for the maximum increase in MAPD90 in rabbits (0.5-2.0); format: functional; outline: as §1
Oryctolagus cuniculus [9] = species: Oryctolagus cuniculus; experiment: Mean dose of test compound at which a statistically significant increase was first observed and the dose for the maximum increase in QTc interval in rabbits (0.25-5.0); format: functional; outline: as §1
Oryctolagus cuniculus [10] = species: Oryctolagus cuniculus; experiment: Mean dose of test compound at which a statistically significant increase was first observed and the dose for the maximum increase in MAPD90 in rabbits (0.5-1.0); format: functional; outline: as §1
Oryctolagus cuniculus [11] = species: Oryctolagus cuniculus; experiment: Mean dose of test compound at which a statistically significant increase was first observed and the dose for the maximum increase in MAPD90 in rabbits (0.25-0.5); format: functional; outline: as §2
Oryctolagus cuniculus [12] = species: Oryctolagus cuniculus; experiment: Mean dose of test compound at which a statistically significant increase was first observed and the dose for the maximum increase in QTc interval in rabbits (0.1-0.25); format: functional; outline: as §1
Oryctolagus cuniculus [13] = species: Oryctolagus cuniculus; experiment: Mean dose of test compound at which a statistically significant increase was first observed and the dose for the maximum increase in MAPD90 in rabbits (0.25-1.0); format: functional; outline: as §1
Oryctolagus cuniculus [14] = species: Oryctolagus cuniculus; experiment: Mean dose of test compound at which a statistically significant increase was first observed and the dose for the maximum increase in MAPD90 in rabbits (0.25-5.0); format: functional; outline: as §1
Oryctolagus cuniculus [15] = species: Oryctolagus cuniculus; experiment: Mean dose of test compound at which a statistically significant increase was first observed and the dose for the maximum increase in MAPD90 in rabbits (0.1-5.0); format: functional; outline: as §2
Oryctolagus cuniculus [16] = species: Oryctolagus cuniculus; experiment: Mean dose of test compound at which a statistically significant increase was first observed and the dose for the maximum increase in MAPD90 in rabbits (0.1-2.0); format: functional; outline: as §2
Oryctolagus cuniculus [17] = species: Oryctolagus cuniculus; experiment: Mean dose of test compound at which a statistically significant increase was first observed and the dose for the maximum increase in QTc interval in rabbits (0.1-0.5); format: functional; outline: as §1
Oryctolagus cuniculus [18] = species: Oryctolagus cuniculus; experiment: Mean dose of test compound at which a statistically significant increase was first observed and the dose for the maximum increase in MAPD90 in rabbits (0.1-1.0); format: functional; outline: as §2
Oryctolagus cuniculus [19] = species: Oryctolagus cuniculus; experiment: Mean dose of test compound at which a statistically significant increase was first observed and the dose for the maximum increase in MAPD90 in rabbits (0.1-0.5); format: functional; outline: as §2
Oryctolagus cuniculus [20] = species: Oryctolagus cuniculus; experiment: Mean dose of test compound at which a statistically significant increase was first observed and the dose for the maximum increase in MAPD90 in rabbits (0.25-2.0); format: functional; outline: as §1
Oryctolagus cuniculus [21] = species: Oryctolagus cuniculus; experiment: Mean dose of test compound at which a statistically significant increase was first observed and the dose for the maximum increase in QTc interval in rabbits (0.2-1.0); format: functional; outline: as §1
Oryctolagus cuniculus [22] = species: Oryctolagus cuniculus; experiment: Mean dose of test compound at which a statistically significant increase was first observed and the dose for the maximum increase in MAPD90 in rabbits; format: functional; outline: as §2

SMILES	MAPD90 (Oryctolagus cuniculus [3])	Dose (Oryctolagus cuniculus [4])	Dose (Oryctolagus cuniculus [5])	QTc interval (Oryctolagus cuniculus [6])	Dose (Oryctolagus cuniculus [7])	Metabolic stability relative to 31E (Homo sapiens)	further results
CCN(CCCCCC(C)(F)F)CCC[C@H](O)c1ccc(NS(C)(=O)=O)cc1	92 ms	0.3 mg/kg	0.3 mg/kg	106 ms	–	–	Dose (Oryctolagus cuniculus [1]): 1 mg/kg; Dose (Oryctolagus cuniculus [2]): 0.25 mg/kg
CCN(CC/C=C/c1ccc(NS(C)(=O)=O)cc1)CCCCCC(C)F (configuration not stated)	133 ms	0.3 mg/kg	1.5 mg/kg	75 ms	2 mg/kg	300%	Dose (Oryctolagus cuniculus [8]): 2 mg/kg
CCCCCCCN(CC)CCCC(O)c1ccc(NS(C)(=O)=O)cc1 (configuration not stated) [IBUTILIDE]	65 ms	1.7 mg/kg	1 mg/kg	85 ms	–	–	Dose (Oryctolagus cuniculus [9]): 5 mg/kg; Dose (Oryctolagus cuniculus [10]): 1 mg/kg
CCN(CCCCCC(F)F)CCC[C@H](O)c1ccc(NS(C)(=O)=O)cc1	123 ms	0.2 mg/kg	0.3 mg/kg	154 ms	–	–	Dose (Oryctolagus cuniculus [11]): 0.5 mg/kg; Dose (Oryctolagus cuniculus [12]): 0.25 mg/kg
CCN(CCCCCC(C)(F)F)CCCC(O)c1ccc(NS(C)(=O)=O)cc1 (configuration not stated)	118 ms	0.4 mg/kg	0.7 mg/kg	96 ms	0.25 mg/kg	–	Dose (Oryctolagus cuniculus [13]): 1 mg/kg
CCN(CCCCCC(C)(C)F)CCCCc1ccc(NS(C)(=O)=O)cc1	90 ms	–	–	105 ms	–	300%	Dose (Oryctolagus cuniculus [9]): 5 mg/kg; Dose (Oryctolagus cuniculus [14]): 5 mg/kg
CCN(CCCCCCCF)CCC[C@H](O)c1ccc(NS(C)(=O)=O)cc1	76 ms	0.25 mg/kg	0.9 mg/kg	105 ms	–	400%	Dose (Oryctolagus cuniculus [15]): 5 mg/kg; Dose (Oryctolagus cuniculus [12]): 0.25 mg/kg
CCN(CCCCCCCF)CCCCc1ccc(NS(C)(=O)=O)cc1	52 ms	1 mg/kg	0.1 mg/kg	96 ms	–	100%	Dose (Oryctolagus cuniculus [16]): 2 mg/kg; Dose (Oryctolagus cuniculus [17]): 0.5 mg/kg
CCN(CCCCCC(C)(C)F)CCCC(O)c1ccc(NS(C)(=O)=O)cc1 (configuration not stated)	96 ms	0.9 mg/kg	0.25 mg/kg	136 ms	0.25 mg/kg	> 2000%	Dose (Oryctolagus cuniculus [10]): 1 mg/kg
CCN(CCCCCC(C)F)CCC[C@H](O)c1ccc(NS(C)(=O)=O)cc1 (some centres not stated)	90 ms	0.2 mg/kg	0.4 mg/kg	130 ms	–	> 2000%	Dose (Oryctolagus cuniculus [18]): 1 mg/kg; Dose (Oryctolagus cuniculus [12]): 0.25 mg/kg
CCN(CCCCCCC(F)F)CCC[C@H](O)c1ccc(NS(C)(=O)=O)cc1	58 ms	0.5 mg/kg	0.25 mg/kg	118 ms	–	–	Dose (Oryctolagus cuniculus [19]): 0.5 mg/kg; Dose (Oryctolagus cuniculus [12]): 0.25 mg/kg
CCN(CCCCC(C)(C)F)CCCC(O)c1ccc(NS(C)(=O)=O)cc1 (configuration not stated)	178 ms	1.4 mg/kg	3.6 mg/kg	174 ms	–	–	Dose (Oryctolagus cuniculus [20]): 2 mg/kg; Dose (Oryctolagus cuniculus [21]): 1 mg/kg
CCN(CCCCCC(F)F)CCCC(O)c1ccc(NS(C)(=O)=O)cc1 (configuration not stated)	–	–	–	–	–	> 2000%	–
CCN(CCCCCC(C)(C)F)CCC[C@@H](O)c1ccc(NS(C)(=O)=O)cc1	59 ms	0.5 mg/kg	0.27 mg/kg	92 ms	–	–	Dose (Oryctolagus cuniculus [2]): 0.25 mg/kg; Dose (Oryctolagus cuniculus [12]): 0.25 mg/kg
CCN(CCCCCC(C)F)CCCCc1ccc(NS(C)(=O)=O)cc1 (configuration not stated)	56 ms	0.2 mg/kg	1.1 mg/kg	94 ms	–	300%	Dose (Oryctolagus cuniculus [9]): 0.5 mg/kg; Dose (Oryctolagus cuniculus [10]): 1 mg/kg
CCN(CCCCCC(C)F)CCCC(O)c1ccc(NS(C)(=O)=O)cc1.O=C(O)/C=C/C(=O)O (configuration not stated)	143 ms	0.3 mg/kg	0.2 mg/kg	166 ms	0.25 mg/kg	1300%	Dose (Oryctolagus cuniculus [22]): 0.25 mg/kg
CCCCCCCN(CC)CCC[C@H](O)c1ccc(NS(C)(=O)=O)cc1	105 ms	1.6 mg/kg	0.2 mg/kg	145 ms	0.25 mg/kg	–	Dose (Oryctolagus cuniculus [14]): 5 mg/kg
CCN(CCCCCC(C)(C)F)CCC[C@H](O)c1ccc(NS(C)(=O)=O)cc1	–	–	–	–	–	> 2000%	–
CCN(CCCCCC(C)(C)F)CCC[C@H](O)c1ccc(NS(C)(=O)=O)cc1 [TRECETILIDE]	69 ms	–	–	83 ms	–	–	Dose (Oryctolagus cuniculus [1]): 1 mg/kg; Dose (Oryctolagus cuniculus [15]): 5 mg/kg
CCN(CCCCCCC(F)F)CCCC(O)c1ccc(NS(C)(=O)=O)cc1 (configuration not stated)	48 ms	0.3 mg/kg	0.3 mg/kg	71 ms	0.25 mg/kg	> 2000%	Dose (Oryctolagus cuniculus [22]): 0.25 mg/kg
CCCCCCCN(CC)CCC[C@@H](O)c1ccc(NS(C)(=O)=O)cc1	69 ms	0.2 mg/kg	0.3 mg/kg	112 ms	0.25 mg/kg	100%	Dose (Oryctolagus cuniculus [13]): 1 mg/kg
